Laboratory results reported in ChEMBL document CHEMBL1140876, “Synthesis and antibacterial property of quinolines with potent DNA gyrase activity” (2009).
Converted amounts (≈) assume the structure as drawn. The source made the active and inactive calls. The calls are words filed in the database; no cut-off is given here.

Legend:
[1] = Inhibition of DNA gyrase assessed as pBR322 DNA relaxation at 5 uM
Procedure, shortened: (§1)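 Relaxation without ATP: gyrase (60 nM) with supercoiled pBR322 DNA (6 nM) and drug at […] for 1 h at 37 °C; relaxation judged by gel. Ciprofloxacin, novobiocin and nalidixic acid comparators.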

[2] = Inhibition of DNA gyrase assessed as pBR322 DNA relaxation at 1 uM; procedure, shortened: as §1
[3] = system: Staphylococcus aureus; assay: Antimicrobial activity against Staphylococcus aureus at 10 ug after 24 hrs by disk diffusion method; type: functional; details: read-out: IZ
Procedure, shortened: (§2)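 Inoculum made in 0.85% saline against McFarland standard, swabbed evenly onto nutrient agar; sterile filter-paper discs set equidistant and loaded with equal volumes of drug at varying amounts; zone of inhibition measured after 24 h at 37 °C; ciprofloxacin reference.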

[4] = system: Salmonella typhimurium; assay: Antimicrobial activity against Salmonella Typhimurium at 15 ug after 24 hrs by disk diffusion method; type: functional, Salmonella enterica subsp. enterica serovar Typhimurium; details: Salmonella enterica, read-out: IZ; procedure, shortened: as §2
[5] = system: Klebsiella pneumoniae; assay: Antimicrobial activity against Klebsiella pneumoniae by broth microdilution assay; type: functional
Procedure, shortened: (§3)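 Broth microdilution per NCCLS 1997 in 96-well plate; final inoculum 10^5 cfu/mL; incubated 35.7 °C in air 18–20 h; MIC read as lowest concentration with no visible growth.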

[6] = system: Klebsiella pneumoniae; assay: Antimicrobial activity against Klebsiella pneumoniae at 5 ug after 24 hrs by disk diffusion method; type: functional; details: read-out: IZ; procedure, shortened: as §2
[7] = system: Salmonella typhimurium; assay: Antimicrobial activity against Salmonella Typhimurium at 10 ug after 24 hrs by disk diffusion method; type: functional, Salmonella enterica subsp. enterica serovar Typhimurium; details: Salmonella enterica, read-out: IZ; procedure, shortened: as §2
[8] = system: Staphylococcus aureus; assay: Antimicrobial activity against Staphylococcus aureus at 15 ug after 24 hrs by disk diffusion method; type: functional; details: read-out: IZ; procedure, shortened: as §2
[9] = system: Pseudomonas aeruginosa; assay: Antimicrobial activity against Pseudomonas aeruginosa at 25 ug after 24 hrs by disk diffusion method; type: functional; details: read-out: IZ; procedure, shortened: as §2
[10] = system: Escherichia coli; assay: Antimicrobial activity against Escherichia coli at 25 ug after 24 hrs by disk diffusion method; type: functional; details: read-out: IZ; procedure, shortened: as §2
[11] = system: Escherichia coli; assay: Antimicrobial activity against Escherichia coli at 5 ug after 24 hrs by disk diffusion method; type: functional; details: read-out: IZ; procedure, shortened: as §2
[12] = system: Bacillus subtilis; assay: Antimicrobial activity against Bacillus subtilis by broth microdilution assay; type: functional; procedure, shortened: as §3
[13] = system: Pseudomonas aeruginosa; assay: Antimicrobial activity against Pseudomonas aeruginosa at 10 ug after 24 hrs by disk diffusion method; type: functional; details: read-out: IZ; procedure, shortened: as §2
[14] = system: Pseudomonas aeruginosa; assay: Antimicrobial activity against Pseudomonas aeruginosa at 5 ug after 24 hrs by disk diffusion method; type: functional; details: read-out: IZ; procedure, shortened: as §2
[15] = system: Klebsiella pneumoniae; assay: Antimicrobial activity against Klebsiella pneumoniae at 10 ug after 24 hrs by disk diffusion method; type: functional; details: read-out: IZ; procedure, shortened: as §2
[16] = system: Pseudomonas aeruginosa; assay: Antimicrobial activity against Pseudomonas aeruginosa at 20 ug after 24 hrs by disk diffusion method; type: functional; details: read-out: IZ; procedure, shortened: as §2
[17] = system: Bacillus subtilis; assay: Antimicrobial activity against Bacillus subtilis at 10 ug after 24 hrs by disk diffusion method; type: functional; details: read-out: IZ; procedure, shortened: as §2
[18] = system: Salmonella typhimurium; assay: Antimicrobial activity against Salmonella Typhimurium at 20 ug after 24 hrs by disk diffusion method; type: functional, Salmonella enterica subsp. enterica serovar Typhimurium; details: Salmonella enterica, read-out: IZ; procedure, shortened: as §2
[19] = system: Pseudomonas aeruginosa; assay: Antimicrobial activity against Pseudomonas aeruginosa by broth microdilution assay; type: functional; procedure, shortened: as §3
[20] = Inhibition of DNA gyrase assessed as conversion of relaxed pBR322 to supercoiled form
Procedure, shortened: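 Supercoiling in 15 µL reactions: gyrase assay buffer, 150 ng relaxed pBR322, 2–3 µL purified DNA gyrase, 3 h at 37 °C (E. coli); stopped with 50% glycerol/0.25% bromophenol blue; 1% agarose in 1× TBE pH 8.3, 90 V 3 h; ethidium bromide stain; supercoiled band brightness by densitometry. Ciprofloxacin comparator.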

[21] = system: Klebsiella pneumoniae; assay: Antimicrobial activity against Klebsiella pneumoniae at 25 ug after 24 hrs by disk diffusion method; type: functional; details: read-out: IZ; procedure, shortened: as §2
[22] = system: Escherichia coli; assay: Antimicrobial activity against Escherichia coli at 10 ug after 24 hrs by disk diffusion method; type: functional; details: read-out: IZ; procedure, shortened: as §2
[23] = system: Bacillus subtilis; assay: Antimicrobial activity against Bacillus subtilis at 15 ug after 24 hrs by disk diffusion method; type: functional; details: read-out: IZ; procedure, shortened: as §2
[24] = system: Salmonella typhimurium; assay: Antimicrobial activity against Salmonella Typhimurium at 25 ug after 24 hrs by disk diffusion method; type: functional, Salmonella enterica subsp. enterica serovar Typhimurium; details: Salmonella enterica, read-out: IZ; procedure, shortened: as §2
[25] = system: Bacillus subtilis; assay: Antimicrobial activity against Bacillus subtilis at 25 ug after 24 hrs by disk diffusion method; type: functional; details: read-out: IZ; procedure, shortened: as §2
[26] = system: Staphylococcus aureus; assay: Antimicrobial activity against Staphylococcus aureus by broth microdilution assay; type: functional; procedure, shortened: as §3
[27] = system: Escherichia coli; assay: Antimicrobial activity against Escherichia coli at 20 ug after 24 hrs by disk diffusion method; type: functional; details: read-out: IZ; procedure, shortened: as §2
[28] = system: Klebsiella pneumoniae; assay: Antimicrobial activity against Klebsiella pneumoniae at 20 ug after 24 hrs by disk diffusion method; type: functional; details: read-out: IZ; procedure, shortened: as §2
[29] = system: Pseudomonas aeruginosa; assay: Antimicrobial activity against Pseudomonas aeruginosa at 15 ug after 24 hrs by disk diffusion method; type: functional; details: read-out: IZ; procedure, shortened: as §2
[30] = system: Salmonella typhi; assay: Antimicrobial activity against Salmonella typhi by broth microdilution assay; type: functional, Salmonella enterica subsp. enterica serovar Typhi; details: Salmonella enterica
Procedure, shortened: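 Broth microdilution in 96-well plates following the NCCLS 1997 protocol. Final inoculum was 10^5 cfu/mL, with a control organism run alongside. Plates were incubated at 35.7 °C in air for 18–20 h. MIC is the lowest concentration with no visible growth.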

[31] = system: Staphylococcus aureus; assay: Antimicrobial activity against Staphylococcus aureus at 25 ug after 24 hrs by disk diffusion method; type: functional; details: read-out: IZ; procedure, shortened: as §2
[32] = system: Klebsiella pneumoniae; assay: Antimicrobial activity against Klebsiella pneumoniae at 15 ug after 24 hrs by disk diffusion method; type: functional; details: read-out: IZ; procedure, shortened: as §2
[33] = system: Escherichia coli; assay: Antimicrobial activity against Escherichia coli by broth microdilution assay; type: functional; procedure, shortened: as §3
[34] = system: Escherichia coli; assay: Antimicrobial activity against Escherichia coli at 15 ug after 24 hrs by disk diffusion method; type: functional; details: read-out: IZ; procedure, shortened: as §2
[35] = system: Salmonella typhimurium; assay: Antimicrobial activity against Salmonella Typhimurium at 5 ug after 24 hrs by disk diffusion method; type: functional, Salmonella enterica subsp. enterica serovar Typhimurium; details: Salmonella enterica, read-out: IZ; procedure, shortened: as §2
[36] = system: Escherichia coli; assay: Inhibition of DNA gyrase gene expression in Escherichia coli assessed as decrease in band intensity by RT-PCR amplification
Procedure, shortened: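 E. coli treated with drug; total RNA from cells sampled up to 24 h; 2 µg RNA to cDNA with MMLV reverse transcriptase; gyrase gene PCR (94 °C 4 min initial denaturation, 72 °C 7 min final extension); products on agarose gel, band intensity normalized to GAPDH; untreated cells as negative control.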

[37] = system: Staphylococcus aureus; assay: Antimicrobial activity against Staphylococcus aureus at 5 ug after 24 hrs by disk diffusion method; type: functional; details: read-out: IZ; procedure, shortened: as §2
[38] = system: Staphylococcus aureus; assay: Antimicrobial activity against Staphylococcus aureus at 20 ug after 24 hrs by disk diffusion method; type: functional; details: read-out: IZ; procedure, shortened: as §2
[39] = system: Bacillus subtilis; assay: Antimicrobial activity against Bacillus subtilis at 20 ug after 24 hrs by disk diffusion method; type: functional; details: read-out: IZ; procedure, shortened: as §2
[40] = Inhibition of DNA gyrase assessed as pBR322 DNA relaxation at 2.5 uM
Procedure, shortened: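 Gyrase (60 nM) was incubated with supercoiled pBR322 DNA (6 nM) and increasing compound concentrations (0, 0.1, 0.25, 0.5, 2.5) without ATP for 1 h at 37 °C. Relaxation of the supercoiled DNA was evaluated.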

## CO[C@@H]1[C@@H](OC(N)=O)[C@@H](O)[C@H](Oc2ccc3c(O)c(NC(=O)c4ccc(O)c(CC=C(C)C)c4)c(=O)oc3c2C)OC1(C)C
[1]
  Activity: inactive
[2]
  Activity: Active

## COc1ccc2c(c1)C(c1ccccc1)[C@@H]1Cn3cccc3[C@@H]1N2 (stereo partly drawn)
[3]
  zone of inhibition at 10 µg/disc: 24 mm
[4]
  zone of inhibition at 15 µg/disc: 18 mm
[5]
  MIC50: 0.25 µg/mL (≈ 0.79 µM)
  MIC90: 2 µg/mL (≈ 6.32 µM)
[6]
  zone of inhibition at 5 µg/disc: 10 mm
[7]
  zone of inhibition at 10 µg/disc: 16 mm
[8]
  zone of inhibition at 15 µg/disc: 26 mm
[9]
  zone of inhibition at 25 µg/disc: 36 mm
[10]
  zone of inhibition at 25 µg/disc: 23 mm
[11]
  zone of inhibition at 5 µg/disc: 12 mm
[12]
  MIC50: 0.3 µg/mL (≈ 0.948 µM)
  MIC90: 2 µg/mL (≈ 6.32 µM)
[13]
  zone of inhibition at 10 µg/disc: 26 mm
[14]
  zone of inhibition at 5 µg/disc: 24 mm
[15]
  zone of inhibition at 10 µg/disc: 14 mm
[16]
  zone of inhibition at 20 µg/disc: 34 mm
[1]
  Activity: inactive
[17]
  zone of inhibition at 10 µg/disc: 8 mm
[18]
  zone of inhibition at 20 µg/disc: 22 mm
[19]
  MIC50: 0.125 µg/mL (≈ 0.395 µM)
  MIC90: 1 µg/mL (≈ 3.16 µM)
[20]
  Activity: Active
[21]
  zone of inhibition at 25 µg/disc: 26 mm
[22]
  zone of inhibition at 10 µg/disc: 14 mm
[23]
  zone of inhibition at 15 µg/disc: 9 mm
[24]
  zone of inhibition at 25 µg/disc: 24 mm
[25]
  zone of inhibition at 25 µg/disc: 11 mm
[26]
  MIC50: 0.5 µg/mL (≈ 1.58 µM)
  MIC90: 0.5 µg/mL (≈ 1.58 µM)
[27]
  zone of inhibition at 20 µg/disc: 22 mm
[28]
  zone of inhibition at 20 µg/disc: 24 mm
[29]
  zone of inhibition at 15 µg/disc: 28 mm
[30]
  MIC50: 0.06 µg/mL (≈ 0.19 µM)
  MIC90: 0.15 µg/mL (≈ 0.474 µM)
[31]
  zone of inhibition at 25 µg/disc: 36 mm
[32]
  zone of inhibition at 15 µg/disc: 16 mm
[33]
  MIC50: 0.125 µg/mL (≈ 0.395 µM)
  MIC90: 0.25 µg/mL (≈ 0.79 µM)
[34]
  zone of inhibition at 15 µg/disc: 16 mm
[35]
  zone of inhibition at 5 µg/disc: 10 mm
[36]
  Activity: Active
[37]
  zone of inhibition at 5 µg/disc: 20 mm
[38]
  zone of inhibition at 20 µg/disc: 30 mm
[39]
  zone of inhibition at 20 µg/disc: 10 mm

## CCn1cc(C(=O)O)c(=O)c2ccc(C)nc21
[20]
  Activity: Active
[40]
  Activity: Active
